Some results are limits rather than exact numbers.

One series has as its target CDK11b (Homo sapiens, UniProt P21127). The series can be described thus: KINOMEscan binding to transcriptional kinases. The following applies: Figure S4B.
The next series relates to Myc, Mdm2, Mcl1 mRNA. The series can be described thus: qPCR analysis of mouse primary AML BM cells. The format is cell-based. The following applies: 1 μM, 4 hr ex vivo. In a few lines:
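Primary BM AML cells from MLL-AF9 mice treated ex vivo for 4 hr with 1 μM test compound or DMSO (stocks diluted 1:1000). Myc, Mdm2, Mcl1 and Axin2 transcripts measured by qPCR. N = 3, mean ± SD, Student's t test.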
On the technique in general: Quantitative PCR measures a nucleic acid by following its amplification.

Series [1] relates to Pol II CTD phosphorylation at Ser2 and Ser5. The series can be described thus: Western blot of Pol II CTD phosphorylation, MV4–11 cells. The format is cell-based. The following applies: MV4–11 human AML cells. For orientation: A western blot detects proteins with antibodies after separation by electrophoresis.
Series [2] deals with primary human leukemia cells from 5 individual patients. The series can be described thus: Ex vivo killing of primary human leukemia cells. The class given is cell-based. Particulars: 18–20 hr; for leukemia cell apoptosis: comparable inhibitor concentrations. In a few lines:
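BM mononuclear cells from newly diagnosed, untreated AML patients, isolated by Ficoll after BM biopsy. Used fresh or frozen; frozen cells thawed straight into IMDM with 50% FBS plus DNaseI. Viability stained with Annexin V and 7AAD after blocking with 20% human serum.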

The next series concerns the target CDK7 (Homo sapiens, UniProt P50613). The series can be described thus: KINOMEscan binding to transcriptional kinases. The following applies: for CDK7 Kd (direct binding affinity): Figure 4D.
Series [3] relates to primary leukemic BM cells isolated from MLL-AF9-induced AML mice. The series can be described thus: Ex vivo apoptosis. The format is cell-based, mouse. Particulars: 18 hr, Annexin V-positive cells. In a few lines:
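Leukemic mice (>80% GFP+ in PB); BM flushed from femur and tibia, erythrocytes lysed, cells strained. Cells cultured in StemPro-34 with 10 ng/ml IL3, IL6, TPO and SCF, 1.5*10^5 cells per well. Treated 16–18 hr, 5% CO2, with DMSO stocks diluted 1:1000; DMSO-only control. Stained with Annexin V-PE and 7AAD; flow read-out of GFP and PE. Triplicates, mean ± SD.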

For another series, the target named is CDK11a (Homo sapiens, UniProt Q9UQ88). The series can be described thus: KINOMEscan binding to transcriptional kinases. The following applies: Figure S4B.
The subject of series [4] is cKit^HiCD11b^Low progenitors from Tet2^−/−;Flt3^ITD mice. The series can be described thus: Ex vivo apoptotic killing of Tet2−/−. The format is cell-based, mouse. The following applies: 16 hr after treatment.
For series [5], the system named is Pol II CTD phosphorylation at Ser2 and Ser5. The series can be described thus: Western blot of Pol II CTD phosphorylation, primary mouse AML cells. The format is cell-based. Particulars: ex vivo 6 hr. An outline of the steps:
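Primary spleen cells from MLL-AF9 AML mice treated ex vivo for 6 hr with test compounds at several concentrations or DMSO. DMSO stocks diluted 1:1000 into medium. Immunoblot with PP2Ac as loading control.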

Series [6] deals with MV4–11 cells (DDR, p53, MDM2, MYC, MCL1). The series can be described thus: Western blot of MV4–11 cells. The following applies: 6.5 hr. The format is cell-based, human. An outline of the steps:
(§1)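 MV4–11 cells were exposed to test compounds at set concentrations or DMSO for 6.5 hr and analysed by western blot, with PP2Ac as loading control.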

In series [7] the test system is mouse splenic AML cells (MLL-AF9). The series can be described thus: Rapid-hit ex vivo AML killing assay. The format is cell-based. The following applies: 5 mins exposure, washout, further incubation. An outline of the steps: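 Mouse AML cells were plated at 1.5 × 10^5 per 0.15 mL in StemPro-34 with IL3, IL6, TPO and SCF (10 ng/ml each) at 5% CO2. Test compound was added from DMSO stock diluted 1:1000, with DMSO alone as control. At the set times cells were spun, resuspended in drug-free medium and kept for 18 hr total. Cells were stained with Annexin V-PE/7AAD and read by flow for GFP and PE.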

For series [8], the system named is MYC, MDM2, AXIN2, CCND1 mRNA in MV4–11 cells. The series can be described thus: qPCR mRNA analysis of MV4–11 cells. The following applies: 4 hr; A51 2μM, A86 2μM, BTX161 25μM. The class given is cell-based, human. An outline of the steps:
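MV4–11 cells were treated for 4 hr with test compounds or DMSO, and transcripts were measured by qPCR. Three replicates (N = 3) were run, given as mean ± SD and compared by Student's t test.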

In a further series the target is CDK8 (Homo sapiens, UniProt P49336). The series can be described thus: KINOMEscan binding to transcriptional kinases. Particulars: Figure S4B.
Another series deals with CDK19 (Homo sapiens, UniProt Q9BWU1). The series can be described thus: KINOMEscan binding to transcriptional kinases. Particulars: Figure S4B.
The target in a further series is CDK9 (Homo sapiens, UniProt P50750). The series can be described thus: KINOMEscan binding to transcriptional kinases. The following applies: for CDK9 Kd (direct binding affinity): Figure 4D.
Series [9] relates to heavy burden MLL-AF9 leukemic mice. The series can be described thus: Acute in vivo anti-leukemic effect, single oral dose. The arrangement: species or system mouse. In a few lines: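 MLL-AF9-IRES-GFP retrovirus-transduced BM cells were passaged through sublethally irradiated (500 rad) mice. 50,000 GFP+ BM cells were then injected IV into irradiated (250 rad) C57BL/6 WT mice aged 8–12 weeks. Mice with >80% GFP+ cells in PB got a single oral dose (e.g. 10 or 20 mg/kg) or vehicle and were sacrificed at short time points (5–6 or 16 hr). Read-outs: […], absolute BM GFP+ blast counts, H&E sections and blood smears; mean ± SD, N ≥ 3.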

A further series has as its target CDK13 (Homo sapiens, UniProt Q14004). The series can be described thus: KINOMEscan binding to transcriptional kinases. The following applies: Figure S4B.
Series [10] deals with MV4–11 cells (pSer2/5 CTD, DDR, p53, MDM2, caspase 3). The series can be described thus: Western blot of MV4–11 cells, single and combination treatment. The class given is cell-based, human. The following applies: for DDR, p53, MDM2 and caspase 3 activation: MV4–11, single agent (BTX161 6 hr, iCDK9 4 hr, THZ1 4 hr). In a few lines: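 MV4–11 cells treated at several concentrations, alone or combined: CKIα degrader for 6 hr, CDK9 inhibitor for 4 hr, CDK7 inhibitor for 4 hr. Lysates immunoblotted, with PP2Ac as loading control.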

Series [11] has as its system CKIα. The series can be described thus: Western blot of CKIα degradation in human AML cells. The format is cell-based. Particulars: MV4–11 cells, 6.5 hr. In a few lines: as §1
The target of the next series is GSK3α/β. The series can be described thus: KINOMEscan binding assay. Particulars: Figure 1C.
The target of series [12] is CKIα (Homo sapiens, UniProt P48729). The series can be described thus: KINOMEscan binding assay. The following applies: Figure 1C.
A further series addresses CKIδ (Homo sapiens, UniProt P48730). The series can be described thus: KINOMEscan binding assay. The following applies: Figure 1C.
The test system of a further series is p53 in RKO cells. The series can be described thus: Western blot of RKO cells treated with A-series inhibitors. The format is cell-based, human. Particulars: 18 hr. In a few lines: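 RKO cells grown in DMEM with 10% serum. Treated 18 hr with test compounds at several concentrations or DMSO. Lysates immunoblotted.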
The target of the next series is CKIε (Homo sapiens, UniProt P49674). The series can be described thus: KINOMEscan binding assay. The following applies: Figure 1C.
In a further series the test system is normal C57BL/6 mice. The series can be described thus: 7-day daily treatment for maximal tolerated dose. Particulars: 7 days. The format is in vivo, mouse.

Chain of CDK9 (P50750 whole entry): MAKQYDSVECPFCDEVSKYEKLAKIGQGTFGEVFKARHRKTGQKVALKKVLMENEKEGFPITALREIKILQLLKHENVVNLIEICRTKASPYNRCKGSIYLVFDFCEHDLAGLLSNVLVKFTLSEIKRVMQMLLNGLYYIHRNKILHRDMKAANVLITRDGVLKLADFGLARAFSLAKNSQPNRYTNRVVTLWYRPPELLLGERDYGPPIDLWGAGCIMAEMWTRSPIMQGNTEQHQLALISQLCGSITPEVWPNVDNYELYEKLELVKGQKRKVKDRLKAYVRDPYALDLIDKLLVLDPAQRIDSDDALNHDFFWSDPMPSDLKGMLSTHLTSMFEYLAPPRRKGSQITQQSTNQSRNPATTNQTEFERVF
Chain of CDK7 (P50613 whole entry): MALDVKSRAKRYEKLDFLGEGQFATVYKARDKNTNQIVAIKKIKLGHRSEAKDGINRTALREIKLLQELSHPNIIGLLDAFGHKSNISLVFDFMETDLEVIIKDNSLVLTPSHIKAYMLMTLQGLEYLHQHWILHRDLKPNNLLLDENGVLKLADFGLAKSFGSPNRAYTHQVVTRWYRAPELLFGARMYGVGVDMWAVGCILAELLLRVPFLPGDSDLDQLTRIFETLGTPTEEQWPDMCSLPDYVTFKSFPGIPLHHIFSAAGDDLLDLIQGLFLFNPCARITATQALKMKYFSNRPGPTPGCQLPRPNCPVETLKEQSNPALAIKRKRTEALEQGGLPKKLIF
Chain of CDK19 (Q9BWU1 whole entry): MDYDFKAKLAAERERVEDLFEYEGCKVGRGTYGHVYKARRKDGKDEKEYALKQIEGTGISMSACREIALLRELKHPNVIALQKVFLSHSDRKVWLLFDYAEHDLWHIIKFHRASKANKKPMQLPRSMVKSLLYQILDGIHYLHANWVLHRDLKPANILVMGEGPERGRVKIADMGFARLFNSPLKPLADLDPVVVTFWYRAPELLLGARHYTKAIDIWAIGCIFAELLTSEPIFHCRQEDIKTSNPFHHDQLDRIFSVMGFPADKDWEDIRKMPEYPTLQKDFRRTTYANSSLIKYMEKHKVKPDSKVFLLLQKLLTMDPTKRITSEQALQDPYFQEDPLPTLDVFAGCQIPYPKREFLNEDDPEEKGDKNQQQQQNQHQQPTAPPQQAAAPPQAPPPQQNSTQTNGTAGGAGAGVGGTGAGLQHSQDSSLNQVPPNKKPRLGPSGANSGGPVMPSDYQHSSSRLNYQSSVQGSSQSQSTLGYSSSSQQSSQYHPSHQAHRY
Chain of CDK11b (P21127 whole entry): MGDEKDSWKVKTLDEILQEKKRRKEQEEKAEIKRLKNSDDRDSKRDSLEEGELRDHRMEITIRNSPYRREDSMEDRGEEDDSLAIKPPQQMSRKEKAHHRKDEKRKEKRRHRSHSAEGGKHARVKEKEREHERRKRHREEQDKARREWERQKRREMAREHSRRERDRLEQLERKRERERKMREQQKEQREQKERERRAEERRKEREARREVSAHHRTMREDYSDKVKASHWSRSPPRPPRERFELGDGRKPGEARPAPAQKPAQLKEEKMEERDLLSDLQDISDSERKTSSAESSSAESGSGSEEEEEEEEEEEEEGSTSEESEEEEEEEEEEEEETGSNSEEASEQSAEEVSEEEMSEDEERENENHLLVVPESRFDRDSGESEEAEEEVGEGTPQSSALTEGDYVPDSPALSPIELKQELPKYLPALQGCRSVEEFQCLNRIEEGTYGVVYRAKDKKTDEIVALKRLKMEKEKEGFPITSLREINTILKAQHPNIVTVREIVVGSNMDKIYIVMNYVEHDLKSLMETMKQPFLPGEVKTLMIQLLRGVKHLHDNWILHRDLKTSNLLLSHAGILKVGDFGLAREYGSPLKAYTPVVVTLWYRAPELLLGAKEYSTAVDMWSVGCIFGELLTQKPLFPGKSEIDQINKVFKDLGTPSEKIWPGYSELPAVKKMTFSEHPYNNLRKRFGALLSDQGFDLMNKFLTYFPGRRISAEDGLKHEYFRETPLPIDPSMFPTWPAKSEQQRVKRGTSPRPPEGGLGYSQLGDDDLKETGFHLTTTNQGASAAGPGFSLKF
Chain of CDK8 (P49336 whole entry): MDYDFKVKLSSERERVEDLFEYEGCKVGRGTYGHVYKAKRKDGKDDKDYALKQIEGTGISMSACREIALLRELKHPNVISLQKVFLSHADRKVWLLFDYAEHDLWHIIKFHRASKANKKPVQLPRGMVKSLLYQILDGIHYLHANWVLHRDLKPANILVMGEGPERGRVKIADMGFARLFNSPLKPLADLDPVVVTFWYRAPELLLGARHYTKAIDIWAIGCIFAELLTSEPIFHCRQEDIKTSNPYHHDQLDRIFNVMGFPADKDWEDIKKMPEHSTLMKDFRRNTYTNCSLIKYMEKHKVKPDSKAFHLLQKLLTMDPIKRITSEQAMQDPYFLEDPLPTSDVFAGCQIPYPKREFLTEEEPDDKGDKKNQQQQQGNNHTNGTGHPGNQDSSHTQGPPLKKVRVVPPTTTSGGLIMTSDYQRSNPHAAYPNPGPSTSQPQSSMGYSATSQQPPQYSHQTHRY
Chain of CDK13 (Q14004 whole entry): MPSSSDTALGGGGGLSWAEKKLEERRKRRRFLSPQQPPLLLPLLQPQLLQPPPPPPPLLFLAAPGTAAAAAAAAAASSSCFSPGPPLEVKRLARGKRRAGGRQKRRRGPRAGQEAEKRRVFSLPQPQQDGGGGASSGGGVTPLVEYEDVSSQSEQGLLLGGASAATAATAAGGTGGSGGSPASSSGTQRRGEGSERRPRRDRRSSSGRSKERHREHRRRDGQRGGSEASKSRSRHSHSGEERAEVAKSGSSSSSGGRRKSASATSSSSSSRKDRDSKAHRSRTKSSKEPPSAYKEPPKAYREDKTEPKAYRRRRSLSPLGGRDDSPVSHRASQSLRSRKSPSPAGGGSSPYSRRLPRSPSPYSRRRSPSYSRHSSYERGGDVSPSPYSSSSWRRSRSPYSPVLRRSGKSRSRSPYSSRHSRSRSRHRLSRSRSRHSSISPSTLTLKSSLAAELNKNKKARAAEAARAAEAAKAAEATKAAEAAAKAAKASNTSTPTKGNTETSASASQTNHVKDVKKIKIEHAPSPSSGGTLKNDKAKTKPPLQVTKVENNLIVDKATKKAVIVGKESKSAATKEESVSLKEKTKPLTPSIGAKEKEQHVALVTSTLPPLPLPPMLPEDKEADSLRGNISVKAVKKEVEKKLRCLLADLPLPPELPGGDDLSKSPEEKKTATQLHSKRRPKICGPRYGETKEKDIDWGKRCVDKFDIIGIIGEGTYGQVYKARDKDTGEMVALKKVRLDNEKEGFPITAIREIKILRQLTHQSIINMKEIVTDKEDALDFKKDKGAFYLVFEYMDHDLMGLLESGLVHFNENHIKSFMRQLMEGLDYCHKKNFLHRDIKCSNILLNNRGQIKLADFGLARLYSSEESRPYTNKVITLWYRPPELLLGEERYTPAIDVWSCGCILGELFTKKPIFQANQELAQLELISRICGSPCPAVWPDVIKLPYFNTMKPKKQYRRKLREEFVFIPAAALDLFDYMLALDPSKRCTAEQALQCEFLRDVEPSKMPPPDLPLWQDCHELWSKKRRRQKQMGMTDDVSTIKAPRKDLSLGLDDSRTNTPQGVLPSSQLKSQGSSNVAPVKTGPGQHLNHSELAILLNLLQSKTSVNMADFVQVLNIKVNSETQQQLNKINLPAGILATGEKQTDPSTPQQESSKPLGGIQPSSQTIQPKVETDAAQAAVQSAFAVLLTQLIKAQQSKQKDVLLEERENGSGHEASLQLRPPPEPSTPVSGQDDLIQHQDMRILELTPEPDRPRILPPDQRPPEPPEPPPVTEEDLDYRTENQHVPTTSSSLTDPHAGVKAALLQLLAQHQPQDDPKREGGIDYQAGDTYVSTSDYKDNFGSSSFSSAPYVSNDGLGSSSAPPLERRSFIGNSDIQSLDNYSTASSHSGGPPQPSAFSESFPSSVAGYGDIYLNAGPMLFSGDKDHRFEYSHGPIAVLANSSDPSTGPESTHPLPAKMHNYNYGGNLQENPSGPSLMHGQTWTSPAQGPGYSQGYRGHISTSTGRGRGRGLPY
Chain of CKIδ (P48730 whole entry): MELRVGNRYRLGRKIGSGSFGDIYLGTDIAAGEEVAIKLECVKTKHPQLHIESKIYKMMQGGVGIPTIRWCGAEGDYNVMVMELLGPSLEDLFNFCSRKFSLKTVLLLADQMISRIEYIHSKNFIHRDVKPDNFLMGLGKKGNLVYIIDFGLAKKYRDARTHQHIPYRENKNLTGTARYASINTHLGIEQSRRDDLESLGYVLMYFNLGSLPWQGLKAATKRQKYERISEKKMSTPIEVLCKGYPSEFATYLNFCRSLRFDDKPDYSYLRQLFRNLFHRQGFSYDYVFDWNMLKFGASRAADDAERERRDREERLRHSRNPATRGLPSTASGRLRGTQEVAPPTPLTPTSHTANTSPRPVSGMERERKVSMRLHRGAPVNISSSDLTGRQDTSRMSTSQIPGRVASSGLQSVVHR
Chain of CKIα (Homo sapiens, UniProt P48729) (P48729 whole entry): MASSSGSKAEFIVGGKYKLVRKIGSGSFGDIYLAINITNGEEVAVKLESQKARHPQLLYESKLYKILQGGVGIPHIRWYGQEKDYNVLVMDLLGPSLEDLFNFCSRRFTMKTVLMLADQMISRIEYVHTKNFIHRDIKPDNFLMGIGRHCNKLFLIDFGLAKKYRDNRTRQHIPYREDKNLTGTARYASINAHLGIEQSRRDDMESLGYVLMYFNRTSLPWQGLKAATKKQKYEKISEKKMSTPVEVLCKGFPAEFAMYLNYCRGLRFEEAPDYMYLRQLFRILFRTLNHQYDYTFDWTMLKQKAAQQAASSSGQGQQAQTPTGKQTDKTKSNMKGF

One may read the IC50 as the concentration at which inhibition is half-maximal. With `Cn1ncc(-c2nc(NC3CCC(N)CC3)ncc2F)c1CC1CC1` [A86, (1R,4R)-N^1-(4-(5-(cyclopropylmethyl)-1-methyl-1H-pyrazol-4-yl)-5-fluoropyrimidin-2-yl)cyclohexane-1,4-diamine], the “inhibition of CDK11b in binding screen” value on CDK11b was “hardly any inhibition”. In addition, the “Myc, Mdm2, and Mcl1 mRNA expression” value in the series with Myc, Mdm2, Mcl1 mRNA is “significant reduction of Myc, Mdm2, and Mcl1 mRNA expression”. In addition, the “Pol II CTD phosphorylation at Ser2 and Ser5” value in series [1] and in series [5] was “marked reduction” each time. Moreover, the leukemia cell apoptosis entry in series [2] is reported as “leukemia cell apoptosis”. Besides, in series [2] (read-out: IC50 of killing effect, all 5 patient samples), the IC50 was in the range of 20 to 50 nM. For the same compound, at CDK7, the “CDK7 Kd (direct binding affinity)” value is “low nM Kd values”. Further, at CDK7 (Figure S4B), the “inhibition of CDK7 (TFIIH) in binding screen” value was “high inhibition”. In series [3], the “concentration highly effective in inducing leukemia cell apoptosis” value (from here on “concentration highly effective”) is on record as ≤ 160 nM. Further, the “inhibition of CDK11a in binding screen” value on CDK11a is “hardly any inhibition”. The “ex vivo apoptotic killing of cKit^HiCD11b^Low progenitors” value in series [4] is on record as “superior to midostaurin”. Further, in series [6], the “effect on DDR, p53, MDM2, MYC, MCL1 protein levels (WB)” value was “abolished the expression of MYC, MDM2, and the anti-apoptotic oncogene MCL1”. Moreover, in series [7], the “AML cell killing after short exposure” value was “sufficient to induce significant AML cell killing”. Also, the “effect on mRNA expression (MYC, MDM2, Wnt targets)” value in [8] is “marked reduction in mRNA expression of MYC and MDM2”. At CDK8, the “inhibition of CDK8 in binding screen” value is listed as “hardly any inhibition”. Also, the “inhibition of CDK19 in binding screen” value at CDK19 is given as “hardly any inhibition”. For the same compound, on CDK9, the “CDK9 Kd (direct binding affinity)” value was “low nM Kd values”. The “inhibition of CDK9 (P-TEFb) in binding screen” value on CDK9 (Figure S4B) is listed as “high inhibition”. Further, the “leukemic cell counts (GFP+) in BM and peripheral blood” value in series [9] (16 hr post single oral dose) is 5%–10%. Also, the “in vivo signaling in leukemic cells after single oral treatment” value in series [9] (A51 20 mg/kg 3 and 6 hr, A86 10 mg/kg 5 hr, spleen AML cells WB) was “phospho-CTD inhibition with downregulation of MCL1 and activation of p53, DDR, and caspase 3”. In addition, at CDK13, the “inhibition of CDK13 in binding screen” value is listed as “hardly any inhibition”.

Take `CO[C@@H]1[C@H](N(C)C(=O)c2ccccc2)C[C@H]2O[C@]1(C)n1c3ccccc3c3c4c(c5c6ccccc6n2c5c31)C(=O)NC4` [midostaurin, reference compound]: the leukemia cell apoptosis entry in [2] was “but not by A64 or midostaurin”.

With `Cc1cccc2c1CN([C@H]1CCCC(=O)NC1=O)C2=O` [BTX161, (S)-3-(4-methyl-1-oxoisoindolin-2-yl)azepane-2,7-dione], the “effect on DDR, p53, MDM2, MYC, MCL1 protein levels (WB)” value in [6] was “activates DDR and p53, while stabilizing the p53 antagonist MDM2”. The “DDR, p53, MDM2 and caspase 3 activation” value in [10] is “augmented p53 and MDM2 protein expression”. For the same compound, the “effect on mRNA expression (MYC, MDM2, Wnt targets)” value in [8] was “upregulated all the Wnt targets including MYC and did not affect MDM2 mRNA expression”. Further, the CKIα degradation entry in the series with CKIα [11] is “mediates degradation of CKIα better than lenalidomide”.

With `Cn1ncc(-c2nc(NC3CCC(NCc4cn[nH]c4)CC3)ncc2Cl)c1CC1CC1` [A75, (1R,4R)-N^1-((1H-pyrazol-4-yl)methyl)-N^4-(5-chloro-4-(5-(cyclopropylmethyl)-1-methyl-1H-pyrazol-4-yl)pyrimidin-2-yl)cyclohexane-1,4-diamine], the “concentration highly effective” value in series [3] is recorded as ≤ 160 nM.

With `Cn1ncc(-c2nc(N[C@H]3CC[C@H](n4cccn4)CC3)ncc2Cl)c1CC1CC1` [A64, N-((1R,4R)-4-(1H-pyrazol-1-yl)cyclohexyl)-5-chloro-4-(5-(cyclopropylmethyl)-1-methyl-1H-pyrazol-4-yl)pyrimidin-2-amine], the leukemia cell apoptosis result in [2] is “but not by A64 or midostaurin”. In addition, the “CDK7 Kd (direct binding affinity)” value on CDK7 is listed as “moderately”. Further, the GSK3α/β affinity result at GSK3α/β is recorded as “high GSK3α/β affinity”. On CKIα [12], the CKIα affinity entry was “low CKIα affinity”. The “affinity to CKIδ” value on CKIδ is “high affinity”. Also, the p53 induction entry with p53 in RKO cells is “only induces p53 at a high concentration”. For the same compound, on CDK9, the “CDK9 Kd (direct binding affinity)” value is given as “poorly”. For the same compound, on CKIε, the “affinity to CKIε” value is “high affinity”.

On to `Cn1ncc(-c2ccnc(N[C@H]3CC[C@H](N)CC3)n2)c1CC1CC1` [A14, (1R, 4R)-N^1-(4-(5-(cyclopropylmethyl)-1-methyl-1H-pyrazol-4-yl)pyrimidin-2-yl)cyclohexane-1,4-diamine], for which, in series [3], the “concentration highly effective” value is on record as ≤ 160 nM. Moreover, the “effect on hematopoiesis at 5–10 mg/kg” value with normal C57BL/6 mice (5–10 mg/kg) is “no adverse effect on hematopoiesis”. In the series with normal C57BL/6 mice (doses above 10 mg/kg), the “effect on blood counts at doses above 10 mg/kg” value is “transiently reduced the white blood cells (WBC) and platelet counts”.

As to `CN(C)C/C=C/C(=O)Nc1ccc(C(=O)Nc2cccc(Nc3ncc(Cl)c(-c4c[nH]c5ccccc45)n3)c2)cc1` [THZ1], in [10] (MV4–11, 4 hr, single agent), the “pSer2/5 CTD” value is on record as “reduced the pSer2/5 CTD”. Moreover, in [10], the “DDR, p53, MDM2 and caspase 3 activation” value was “little effect on DDR, p53, and caspase 3 activation”.
